The target in one test is integrin CD11a/CD18 (Homo sapiens, UniProt P20701). Nature of the test: adhesion of K562 CD11a/CD18 cells to immobilized ICAM-1. It counts as cell-based. To be noted: for selectivity for integrin CD11b/CD18 over CD11a/CD18: K562 CD11b/CD18 vs K562 CD11a/CD18 cell adhesion. Put shortly: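 K562 cells stably transfected with wild-type integrin CD11a/CD18. Test compound obtained as pure powder and assessed for its ability to increase adhesion of these cells to immobilized ICAM-1. This is compared with adhesion of K562 CD11b/CD18 cells to judge selectivity.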

Another test addresses integrin CD11b/CD18 (Homo sapiens, UniProt P11215). Nature of the test: adhesion of K562 CD11b/CD18 cells to immobilized Fibrinogen. Type of test: cell-based. Particulars: for EC50: read-out: EC50 (Effective Concentration for 50% increase in cell adhesion), K562 CD11b/CD18 cells, ligand Fg, NB=No increase in binding of K562 CD11b/CD18 cells to ligand Fg. Summed up:
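K562 cells stably transfected with wild-type integrin CD11b/CD18. Adhesion to immobilized ligand is measured in the presence of test compound. Secondary validation used two ligands, Fg and iC3b. For the analogue series, EC50 (μM) was derived from the increase in adhesion to Fg; absence of any increase was reported as no binding.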

Test [1] has as its target recombinant αA-domain of CD11b/CD18 (Homo sapiens, UniProt P11215). The test can be described thus: binding of purified recombinant αA-domain to immobilized Fg. Particulars: in words.

Some results are limits rather than exact numbers.

Regarding `CCOC(=O)CN1C(=O)S/C(=C\c2ccc(-c3ccc(Cl)cc3Cl)o2)C1=O` [compound 2], the “selectivity for integrin CD11b/CD18 over CD11a/CD18” value at integrin CD11a/CD18 was “two-fold higher selectivity”. Further, on integrin CD11b/CD18 (ligands Fg and iC3b), the “level of K562 CD11b/CD18 cell-adhesion in secondary assays” value was “high levels”.

`CCOC(=O)CN1C(=O)S/C(=C\c2ccc(N3CCOCC3)o2)C1=O` [compound 3]: the EC50 at integrin CD11b/CD18 is above 50 µM.

Turning to `COC(=O)CN1C(=O)S/C(=C\c2ccc(Sc3ccccc3)o2)C1=O` [compound 5], on integrin CD11b/CD18, the EC50 was above 50 µM.

Consider `CCOC(=O)CN1C(=O)S/C(=C\c2ccc(-c3ccccc3)o2)C1=O` [compound 6], for which, at integrin CD11a/CD18, the “selectivity for integrin CD11b/CD18 over CD11a/CD18” value is reported as “high selectivity”. On integrin CD11a/CD18 (in words), the “increase of K562 CD11a/CD18 cell adhesion to ICAM-1” value is on record as “no appreciable binding”. The “ligand efficiency (BEI)” value at integrin CD11b/CD18 came to 14. The “binding of αA-domain to immobilized Fg” value in test [1] is recorded as “increasing its binding to immobilized Fg”.

As for `CCOC(=O)CN1C(=O)S/C(=C\c2ccc(-c3ccc(C(=O)O)cc3C)o2)C1=O` [compound 11], the EC50 on integrin CD11b/CD18 was above 50 µM.

For the compound `COC(=O)CN1C(=O)S/C(=C\c2ccc(-c3ccc(C(=O)O)cc3)o2)C1=O` [compound 12], the EC50 at integrin CD11b/CD18 was above 50 µM.

Consider `COC(=O)C(C)N1C(=O)S/C(=C\c2ccc(-c3ccc(Cl)cc3Cl)o2)C1=O` (stereo not shown) [compound 13], for which the “agonist activity in words” value at integrin CD11b/CD18 (K562 CD11b/CD18 cell adhesion) was “inactive”. The EC50 at integrin CD11b/CD18 is above 50 µM.

As to `NS(=O)(=O)c1ccc(N2C(=O)S/C(=C\c3ccc(Cc4ccccc4)o3)C2=O)cc1` [compound 22], the EC50 at integrin CD11b/CD18 was above 50 µM.

Source of the values: article PMC2818319 (Bioorganic & medicinal chemistry letters, 2009).
